Data as given in ChEMBL document CHEMBL1126043, “Novel thiazolidine-2,4-diones as potent euglycemic agents” (1992).

Legend:
Assay type in all cases: functional
[1] = system: Mus musculus; assay: In vivo euglycemic activity (administered by oral gavage) in C57/6J-ob/ob mice by normalization of blood glucose levels at a dose of 1 mg/kg.
How it was run: (§1)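 Mice bled from retro-orbital sinus into tubes with 2% sodium heparin for baseline glucose, then dosed by oral gavage once daily for 4 days in 0.25% (w/v) methylcellulose in water, no pH adjustment (0.1 mL per 20 g). Bled 24 h after fourth dose. Samples centrifuged 2 min at 10000g. Plasma glucose measured by hexokinase UV method. Results scaled to vehicle (0%) and ciglitazone 50 mg/kg (100%).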

[2] = system: Mus musculus; assay: In vivo euglycemic activity (administered by oral gavage) in C57/6J-ob/ob mice by normalization of blood glucose levels at a dose of 0.5 mg/kg.; how it was run: as §1
[3] = system: Mus musculus; assay: In vivo euglycemic activity (administered by oral gavage) in C57/6J-ob/ob mice by normalization of blood glucose levels at a dose of 10 mg/kg.; how it was run: as §1
[4] = system: Mus musculus; assay: In vivo euglycemic activity (administered by oral gavage) in C57/6J-ob/ob mice measured by normalization of blood glucose levels at a dose of 5 mg/kg.
[5] = system: Mus musculus; assay: In vivo euglycemic activity of the compound (administered by oral gavage) in C57/6J-ob/ob mice is measured by normalization of blood glucose levels at a dose of 2.5(mg/kg); how it was run: as §1

Work on `Cc1oc(-c2ccc3ccccc3c2)nc1CCC(=O)c1ccc(/C=C2\SC(=O)NC2=O)cc1` yielded a Normalization [1] of 90% and a Normalization [2] of 38%.

Work on `COc1ccc(-c2nc(CCC(=O)c3ccc(/C=C4\SC(=O)NC4=O)cc3)c(C)o2)cc1` yielded a Normalization [1] of 62%.

`Cc1oc(-c2ccccc2)nc1/C=C/C(=O)c1ccc(CC2SC(=O)NC2=O)cc1` (stereo unspecified) was tested, and the Normalization [3] was 59% and the Normalization [4] was 100%.

In the case of `Cc1oc(-c2ccccc2)nc1CC(=O)Nc1ccc(CC2SC(=O)NC2=O)cc1` (stereo unspecified), the Normalization [5] is reported as 16% and the Normalization [4] is reported as 64%.

For `CO/N=C(\CCc1nc(-c2ccccc2)oc1C)c1ccc(CC2SC(=O)NC2=O)cc1` (stereo unspecified), the Normalization [1] was 0% and the Normalization [4] was 100%.

Work on `Cc1nc(-c2ccccc2)sc1CCC(=O)c1ccc(CC2SC(=O)NC2=O)cc1` (stereo unspecified) yielded a Normalization [5] of 33% and a Normalization [4] of 75%.

In the case of `Cc1oc(-c2ccccc2)nc1CCSc1ccc(CC2SC(=O)NC2=O)cc1` (stereo unspecified), the Normalization [2] is reported as 0%.

`O=C1NC(=O)C(Cc2ccc(C(=O)/C=C/c3ccccc3Cc3ccccc3)cc2)S1` (stereo unspecified) showed a Normalization [3] of 56%.

In the case of `Cc1oc(-c2ccccc2)nc1CC/C(=N\OCc1ccccc1)c1ccc(CC2SC(=O)NC2=O)cc1` (stereo unspecified), the Normalization [4] is reported as 17%.

Compound `Cc1oc(-c2ccccc2)nc1CNC(=O)c1ccc(CC2SC(=O)NC2=O)cc1` (stereo unspecified) has a Normalization [5] of 49% and a Normalization [4] of 50%.

`CCc1ccc(CCC(=O)c2ccc(CC3SC(=O)NC3=O)cc2)nc1` (stereo unspecified) was tested, and the Normalization [3] was 41% and the Normalization [4] was 0%.

With `Cc1oc(-c2ccc(O)cc2)nc1CCC(=O)c1ccc(CC2SC(=O)NC2=O)cc1` (stereo unspecified) the Normalization [1] was 0%.

With `O=C1NC(=O)C(Cc2ccc(C(O)CCc3ccccc3)cc2)S1` (stereo unspecified) the Normalization [3] was 89% and the Normalization [4] was 47%.

`Cc1ccc(-c2nc(CCC(=O)c3ccc(CC4SC(=O)NC4=O)s3)c(C)o2)cc1` (stereo unspecified) showed a Normalization [1] of 100% and a Normalization [2] of 27%.

`CCOC(=O)c1ccc(/C=C/C(=O)c2ccc(CC3SC(=O)NC3=O)cc2)cc1` (stereo unspecified) gave a Normalization [3] of 4%.

`Cc1oc(-c2ccc(C(F)(F)F)cc2)nc1CCC(=O)c1ccc(CC2SC(=O)NC2=O)s1` (stereo unspecified) gave a Normalization [1] of 78% and a Normalization [2] of 27%.

Compound `Cc1cc(-c2nc(CCC(=O)c3ccc(CC4SC(=O)NC4=O)cc3)c(C)o2)cc(C)c1O` (stereo unspecified) has a Normalization [1] of 100% and a Normalization [2] of 30%.

`O=C1NC(=O)C(Cc2ccc(C(=O)CCc3ccc(OCc4ccccc4)cc3)cc2)S1` (stereo unspecified) was tested, and the Normalization [3] was 45%.

For `O=C1NC(=O)C(Cc2ccc(C(=O)CCc3csc(-c4ccccc4)n3)cc2)S1` (stereo unspecified), the Normalization [5] was 48% and the Normalization [4] was 91%.

In the case of `Cc1oc(-c2ccccc2)nc1CN(c1ccccc1)S(=O)(=O)c1ccc(CC2SC(=O)NC2=O)cc1` (stereo unspecified), the Normalization [5] is reported as 32%.

For `COc1ccc(/C=C/C(=O)c2ccc(CC3SC(=O)NC3=O)cc2)cc1` (stereo unspecified), the Normalization [3] was 68% and the Normalization [4] was 0%.

With `Cc1oc(-c2ccccc2)nc1CC(=O)N(C)c1ccc(CC2SC(=O)NC2=O)cc1` (stereo unspecified) the Normalization [4] was 9%.

With `Cc1ccc(-c2nc(CCC(=O)c3ccc(/C=C4\SC(=O)NC4=O)cc3)co2)cc1` the Normalization [1] was 53%.

`Cc1oc(-c2ccccc2)nc1CN(C(=O)c1ccc(CC2SC(=O)NC2=O)cc1)c1ccccc1` (stereo unspecified) gave a Normalization [4] of 23%.

Compound `O=C1NC(=O)C(Cc2ccc(C(=O)Cc3ccccc3)cc2)S1` (stereo unspecified) has a Normalization [3] of 0%.

`O=C1NC(=O)C(Cc2ccc(C(=O)/C=C/c3ccc(Br)cc3)cc2)S1` (stereo unspecified) showed a Normalization [3] of 28%.

`Cc1oc(-c2ccccc2)nc1CCC(O)c1ccc(CC2SC(=O)NC2=O)s1` (stereo unspecified) was tested, and the Normalization [1] was 23% and the Normalization [4] was 100%.

`Cc1ccc(-c2nc(CCC(=O)c3ccc(/C=C4\SC(=O)NC4=O)cc3)c(C)o2)cc1` showed a Normalization [1] of 0% and a Normalization [2] of 27%.

`O=C1NC(=O)C(Cc2ccc(C(=O)CCc3ccc(-c4ccccc4)cc3)cc2)S1` (stereo unspecified) was tested, and the Normalization [3] was 71% and the Normalization [4] was 54%.

In the case of `Cc1oc(-c2ccccc2)nc1CCCc1ccc(CC2SC(=O)NC2=O)cc1` (stereo unspecified), the Normalization [2] is reported as 37%.
